System: HEK-293T
Test: Multiplex assay against HEK293T;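 as to Population Tubulin-Different-Phenotype (%): share of the cells with healthy nuclei that show this phenotype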
Type: toxicity, cell-based
Conditions: human
Method in brief: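 Imaging took place on a CQ1 microscope at 37°C and 5% CO2 once compound had been added to live cells stained at seeding with Hoechst33342, BioTracker Green Microtubule Cytoskeleton Dye, MitoTracker Red and Annexin V Alexa Fluor 680. CellPathfinder machine-learning gating classed cells as Hoechst high-intensity objects or normal cells, classed normal cells as having healthy, pyknosed or fragmented nuclei, and classed pyknosed cells as mitotic or apoptotic. Tubulin, mitochondrial-mass and membrane-permeability phenotypes are per cents of the healthy-nucleus cells.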

[1] = 12 h, 1 µM, compound concentration 1 uM, replicate 1
[2] = 12 h, 1 µM, compound concentration 1 uM, replicate 2
[3] = 12 h, 10 µM, compound concentration 10 uM, replicate 1
[4] = 12 h, 10 µM, compound concentration 10 uM, replicate 2
[5] = 24 h, 1 µM, compound concentration 1 uM, replicate 1
[6] = 24 h, 1 µM, compound concentration 1 uM, replicate 2
[7] = 24 h, 10 µM, compound concentration 10 uM, replicate 1
[8] = 24 h, 10 µM, compound concentration 10 uM, replicate 2
[9] = 48 h, 1 µM, compound concentration 1 uM, replicate 1
[10] = 48 h, 1 µM, compound concentration 1 uM, replicate 2
[11] = 48 h, 10 µM, compound concentration 10 uM, replicate 1
[12] = 48 h, 10 µM, compound concentration 10 uM, replicate 2

Structure (SMILES): O=C(Nc1cccnn1)N1CCC(=Cc2cccc(Oc3ccc(C(F)(F)F)cn3)c2)CC1
- Population Apoptotic (%) [1]: 22%
- Population Fragmented Nuclei (%) [1]: 20%
- Population Healthy Nuclei (%) [1]: 46%
- Population Hoechst High Intensity Objects (%) [1]: 16%
- Population Membrane Permeable-Phenotype (%) [1]: 10%
- Population Mitochondria Different-Phenotype (%) [1]: 17%
- Population Mitotic Cells (%) [1]: 77%
- Population Normal (%) [1]: 83%
- Population Pyknosed Nuclei (%) [1]: 33%
- Population Tubulin-Different-Phenotype (%) [1]: 29%
- Total Cell Count [1]: 578
- Population Apoptotic (%) [2]: 17%
- Population Fragmented Nuclei (%) [2]: 5%
- Population Healthy Nuclei (%) [2]: 83%
- Population Hoechst High Intensity Objects (%) [2]: 9%
- Population Membrane Permeable-Phenotype (%) [2]: 7%
- Population Mitochondria Different-Phenotype (%) [2]: 30%
- Population Mitotic Cells (%) [2]: 82%
- Population Normal (%) [2]: 90%
- Population Pyknosed Nuclei (%) [2]: 11%
- Population Tubulin-Different-Phenotype (%) [2]: 62%
- Total Cell Count [2]: 1415
- Population Apoptotic (%) [3]: 30%
- Population Fragmented Nuclei (%) [3]: 13%
- Population Healthy Nuclei (%) [3]: 67%
- Population Hoechst High Intensity Objects (%) [3]: 9%
- Population Membrane Permeable-Phenotype (%) [3]: 3%
- Population Mitochondria Different-Phenotype (%) [3]: 4%
- Population Mitotic Cells (%) [3]: 69%
- Population Normal (%) [3]: 90%
- Population Pyknosed Nuclei (%) [3]: 18%
- Population Tubulin-Different-Phenotype (%) [3]: 5%
- Total Cell Count [3]: 619
- Population Apoptotic (%) [4]: 8%
- Population Fragmented Nuclei (%) [4]: 7%
- Population Healthy Nuclei (%) [4]: 88%
- Population Hoechst High Intensity Objects (%) [4]: 1%
- Population Membrane Permeable-Phenotype (%) [4]: 1%
- Population Mitochondria Different-Phenotype (%) [4]: 12%
- Population Mitotic Cells (%) [4]: 91%
- Population Normal (%) [4]: 98%
- Population Pyknosed Nuclei (%) [4]: 4%
- Population Tubulin-Different-Phenotype (%) [4]: 6%
- Total Cell Count [4]: 1821
- Population Apoptotic (%) [5]: 31%
- Population Fragmented Nuclei (%) [5]: 16%
- Population Healthy Nuclei (%) [5]: 56%
- Population Hoechst High Intensity Objects (%) [5]: 15%
- Population Membrane Permeable-Phenotype (%) [5]: 12%
- Population Mitochondria Different-Phenotype (%) [5]: 19%
- Population Mitotic Cells (%) [5]: 68%
- Population Normal (%) [5]: 84%
- Population Pyknosed Nuclei (%) [5]: 27%
- Population Tubulin-Different-Phenotype (%) [5]: 54%
- Total Cell Count [5]: 519
- Population Apoptotic (%) [6]: 8%
- Population Fragmented Nuclei (%) [6]: 6%
- Population Healthy Nuclei (%) [6]: 83%
- Population Hoechst High Intensity Objects (%) [6]: 10%
- Population Membrane Permeable-Phenotype (%) [6]: 10%
- Population Mitochondria Different-Phenotype (%) [6]: 30%
- Population Mitotic Cells (%) [6]: 91%
- Population Normal (%) [6]: 89%
- Population Pyknosed Nuclei (%) [6]: 10%
- Population Tubulin-Different-Phenotype (%) [6]: 82%
- Total Cell Count [6]: 1537
- Population Apoptotic (%) [7]: 17%
- Population Fragmented Nuclei (%) [7]: 9%
- Population Healthy Nuclei (%) [7]: 83%
- Population Hoechst High Intensity Objects (%) [7]: 4%
- Population Membrane Permeable-Phenotype (%) [7]: 8%
- Population Mitochondria Different-Phenotype (%) [7]: 2%
- Population Mitotic Cells (%) [7]: 82%
- Population Normal (%) [7]: 95%
- Population Pyknosed Nuclei (%) [7]: 7%
- Population Tubulin-Different-Phenotype (%) [7]: 5%
- Total Cell Count [7]: 783
- Population Apoptotic (%) [8]: 2%
- Population Fragmented Nuclei (%) [8]: 22%
- Population Healthy Nuclei (%) [8]: 74%
- Population Hoechst High Intensity Objects (%) [8]: 3%
- Population Membrane Permeable-Phenotype (%) [8]: 3%
- Population Mitotic Cells (%) [8]: 97%
- Population Normal (%) [8]: 96%
- Population Pyknosed Nuclei (%) [8]: 2%
- Population Tubulin-Different-Phenotype (%) [8]: 8%
- Total Cell Count [8]: 3029

Structure (SMILES): O=C1N/C(=N/c2ccccc2F)S/C1=C\c1ccc(C(=O)O)cc1
- Population Apoptotic (%) [1]: 31%
- Population Fragmented Nuclei (%) [1]: 14%
- Population Healthy Nuclei (%) [1]: 38%
- Population Hoechst High Intensity Objects (%) [1]: 14%
- Population Membrane Permeable-Phenotype (%) [1]: 0%
- Population Mitochondria Different-Phenotype (%) [1]: 70%
- Population Mitotic Cells (%) [1]: 68%
- Population Normal (%) [1]: 85%
- Population Pyknosed Nuclei (%) [1]: 46%
- Population Tubulin-Different-Phenotype (%) [1]: 21%
- Total Cell Count [1]: 182
- Population Apoptotic (%) [2]: 8%
- Population Fragmented Nuclei (%) [2]: 6%
- Population Healthy Nuclei (%) [2]: 42%
- Population Hoechst High Intensity Objects (%) [2]: 4%
- Population Membrane Permeable-Phenotype (%) [2]: 6%
- Population Mitochondria Different-Phenotype (%) [2]: 6%
- Population Mitotic Cells (%) [2]: 91%
- Population Normal (%) [2]: 95%
- Population Pyknosed Nuclei (%) [2]: 50%
- Population Tubulin-Different-Phenotype (%) [2]: 6%
- Total Cell Count [2]: 145
- Population Apoptotic (%) [3]: 36%
- Population Fragmented Nuclei (%) [3]: 10%
- Population Healthy Nuclei (%) [3]: 38%
- Population Hoechst High Intensity Objects (%) [3]: 14%
- Population Membrane Permeable-Phenotype (%) [3]: 4%
- Population Mitochondria Different-Phenotype (%) [3]: 63%
- Population Mitotic Cells (%) [3]: 63%
- Population Normal (%) [3]: 85%
- Population Pyknosed Nuclei (%) [3]: 50%
- Population Tubulin-Different-Phenotype (%) [3]: 33%
- Total Cell Count [3]: 203
- Population Apoptotic (%) [4]: 10%
- Population Fragmented Nuclei (%) [4]: 4%
- Population Healthy Nuclei (%) [4]: 51%
- Population Hoechst High Intensity Objects (%) [4]: 3%
- Population Membrane Permeable-Phenotype (%) [4]: 5%
- Population Mitochondria Different-Phenotype (%) [4]: 18%
- Population Mitotic Cells (%) [4]: 89%
- Population Normal (%) [4]: 96%
- Population Pyknosed Nuclei (%) [4]: 43%
- Population Tubulin-Different-Phenotype (%) [4]: 16%
- Total Cell Count [4]: 212
- Population Apoptotic (%) [5]: 43%
- Population Fragmented Nuclei (%) [5]: 16%
- Population Healthy Nuclei (%) [5]: 38%
- Population Hoechst High Intensity Objects (%) [5]: 12%
- Population Membrane Permeable-Phenotype (%) [5]: 3%
- Population Mitochondria Different-Phenotype (%) [5]: 46%
- Population Mitotic Cells (%) [5]: 56%
- Population Normal (%) [5]: 87%
- Population Pyknosed Nuclei (%) [5]: 45%
- Population Tubulin-Different-Phenotype (%) [5]: 24%
- Total Cell Count [5]: 185
- Population Apoptotic (%) [6]: 8%
- Population Fragmented Nuclei (%) [6]: 6%
- Population Healthy Nuclei (%) [6]: 56%
- Population Hoechst High Intensity Objects (%) [6]: 5%
- Population Membrane Permeable-Phenotype (%) [6]: 12%
- Population Mitochondria Different-Phenotype (%) [6]: 13%
- Population Mitotic Cells (%) [6]: 91%
- Population Normal (%) [6]: 94%
- Population Pyknosed Nuclei (%) [6]: 36%
- Population Tubulin-Different-Phenotype (%) [6]: 21%
- Total Cell Count [6]: 168
- Population Apoptotic (%) [7]: 51%
- Population Fragmented Nuclei (%) [7]: 13%
- Population Healthy Nuclei (%) [7]: 46%
- Population Hoechst High Intensity Objects (%) [7]: 16%
- Population Membrane Permeable-Phenotype (%) [7]: 5%
- Population Mitochondria Different-Phenotype (%) [7]: 48%
- Population Mitotic Cells (%) [7]: 48%
- Population Normal (%) [7]: 83%
- Population Pyknosed Nuclei (%) [7]: 39%
- Population Tubulin-Different-Phenotype (%) [7]: 26%
- Total Cell Count [7]: 236
- Population Apoptotic (%) [8]: 13%
- Population Fragmented Nuclei (%) [8]: 5%
- Population Healthy Nuclei (%) [8]: 69%
- Population Hoechst High Intensity Objects (%) [8]: 4%
- Population Membrane Permeable-Phenotype (%) [8]: 8%
- Population Mitochondria Different-Phenotype (%) [8]: 17%
- Population Mitotic Cells (%) [8]: 86%
- Population Normal (%) [8]: 96%
- Population Pyknosed Nuclei (%) [8]: 25%
- Population Tubulin-Different-Phenotype (%) [8]: 24%
- Total Cell Count [8]: 275
- Population Apoptotic (%) [9]: 44%
- Population Fragmented Nuclei (%) [9]: 20%
- Population Healthy Nuclei (%) [9]: 43%
- Population Hoechst High Intensity Objects (%) [9]: 16%
- Population Membrane Permeable-Phenotype (%) [9]: 2%
- Population Mitochondria Different-Phenotype (%) [9]: 27%
- Population Mitotic Cells (%) [9]: 55%
- Population Normal (%) [9]: 83%
- Population Pyknosed Nuclei (%) [9]: 36%
- Population Tubulin-Different-Phenotype (%) [9]: 26%
- Total Cell Count [9]: 254
- Population Apoptotic (%) [10]: 14%
- Population Fragmented Nuclei (%) [10]: 6%
- Population Healthy Nuclei (%) [10]: 80%
- Population Hoechst High Intensity Objects (%) [10]: 5%
- Population Membrane Permeable-Phenotype (%) [10]: 11%
- Population Mitochondria Different-Phenotype (%) [10]: 6%
- Population Mitotic Cells (%) [10]: 85%
- Population Normal (%) [10]: 94%
- Population Pyknosed Nuclei (%) [10]: 12%
- Population Tubulin-Different-Phenotype (%) [10]: 24%
- Total Cell Count [10]: 299
- Population Apoptotic (%) [11]: 29%
- Population Fragmented Nuclei (%) [11]: 18%
- Population Healthy Nuclei (%) [11]: 45%
- Population Hoechst High Intensity Objects (%) [11]: 11%
- Population Membrane Permeable-Phenotype (%) [11]: 2%
- Population Mitochondria Different-Phenotype (%) [11]: 19%
- Population Mitotic Cells (%) [11]: 70%
- Population Normal (%) [11]: 88%
- Population Pyknosed Nuclei (%) [11]: 35%
- Population Tubulin-Different-Phenotype (%) [11]: 21%
- Total Cell Count [11]: 279
- Population Apoptotic (%) [12]: 6%
- Population Fragmented Nuclei (%) [12]: 6%
- Population Healthy Nuclei (%) [12]: 83%
- Population Hoechst High Intensity Objects (%) [12]: 2%
- Population Membrane Permeable-Phenotype (%) [12]: 3%
- Population Mitochondria Different-Phenotype (%) [12]: 5%
- Population Mitotic Cells (%) [12]: 94%
- Population Normal (%) [12]: 97%
- Population Pyknosed Nuclei (%) [12]: 9%
- Population Tubulin-Different-Phenotype (%) [12]: 14%
- Total Cell Count [12]: 534

Source: ChEMBL document CHEMBL4689842, “EUbOPEN Chemogenomics Library wave 1” (2021)
